“And” between values parts separate entries of the source, which are not always exact repeats. Equal values may be shown once.
Key:
MraY from S. aureus = molecular target: T1, MraY from S. aureus (Staphylococcus aureus, UniProt Q2FZ93); assay type: biochemical
T1 sequence (Q2FZ93 1-321): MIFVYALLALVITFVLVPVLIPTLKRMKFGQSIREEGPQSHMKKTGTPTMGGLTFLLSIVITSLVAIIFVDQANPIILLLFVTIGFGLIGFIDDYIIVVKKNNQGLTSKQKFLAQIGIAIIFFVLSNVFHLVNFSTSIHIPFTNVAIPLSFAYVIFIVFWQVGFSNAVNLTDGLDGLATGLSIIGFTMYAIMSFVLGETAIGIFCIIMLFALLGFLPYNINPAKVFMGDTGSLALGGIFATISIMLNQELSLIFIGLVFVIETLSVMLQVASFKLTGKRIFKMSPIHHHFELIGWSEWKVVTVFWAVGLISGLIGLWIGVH
Method in brief: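 S. aureus MraY crude membranes (final total protein ~1 mg/mL) with 50 μM undecaprenyl phosphate and 7.5 μM dansylated Park's nucleotide in 100 mM Tris-HCl pH 7.5, 200 mM KCl, 10 mM MgCl2, 0.1% Triton X-100. Fluorescence followed over time (ex 355/em 520 nm). Rate from 0–2 min linear regression; sigmoidal fit against log concentration gives IC50 ± SD. Variant: membranes pretreated with 1 mM diamide, 0 °C, 20 min (final 50 μM).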

E. coli ΔtolC = assay: Growth inhibition of E. coli ΔtolC; assay type: cell-based; details: conjugate vs. non-conjugated 9, E. coli ΔtolC
E. coli DH5α = assay type: cell-based; details: growth inhibition, efflux-competent strain, OD 600 nm
P. aeruginosa PAO1 = assay type: cell-based; details: growth inhibition, OD 600 nm
MraY = details: read-out: MraY inhibition IC50; in vitro; ref 15c; cited from earlier work
S. aureus = details: ref 15c; cited from earlier work

Row | SMILES | IC50 (MraY from S. aureus) | fold increase of antibacterial activity relative to 9 (E. coli ΔtolC) | IC50 (E. coli DH5α) (E. coli DH5α) [µg/mL] | IC50 (P. aeruginosa PAO1) (P. aeruginosa PAO1) [µg/mL] | IC50 (MraY) [nM] | antibacterial activity against S. aureus (S. aureus)
1 | CC(=O)Oc1cccc(C(=O)N[C@H]2COC(=O)[C@@H](NC(=O)c3cccc(OC(C)=O)c3OC(C)=O)[C@H](CCCNC(=O)CCSSCCCCCCCCCCC(=O)NC[C@H](NC(=O)[C@H](CCCCN)NC(=O)N[C@H](C(=O)O)C(C)C)C(=O)NCCCN[C@@H](C[C@H]3O[C@@H](n4ccc(=O)[nH]c4=O)[C@H](O)[C@@H]3O)C(=O)O)OC(=O)[C@@H](NC(=O)c3cccc(OC(C)=O)c3OC(C)=O)COC2=O)c1OC(C)=O [(AcO)EntKL‐SS‐9] | 123 nM and 89 nM | ca. 11 fold | >100 | >100 | – | –
2 | CO[C@H]1[C@H](O[C@H]([C@H]2O[C@@H](n3ccc(=O)[nH]c3=O)[C@H](O)[C@@H]2O)[C@H](NCCCNC(=O)[C@@H](NC(=O)[C@@H](NC(=O)N[C@H](C(=O)O)C(C)C)[C@@H]2CCNC(=N)N2)[C@@H](OC(=O)CCCCCCCCCCCCC(C)C)C(C)C)C(=O)O)O[C@H](CN)[C@H]1O [Compound 5, muraymycin B8] | – | – | – | – | 0.004 ± 0.0007 | promising antibacterial activity
